# From ChEMBL document CHEMBL1137584, “Constrained 7-fluorocarboxychromone-4-aminopiperidine based Melanin-concentrating hormone receptor 1 antagonists: the effects of chirality on substituted indan-1-ylamines” (Bioorg Med Chem Lett, 2007)
# Legend:
# [1] = target: Melanin-concentrating hormone receptor 1 (Homo sapiens, UniProt Q99705); assay: Displacement of 125I-MCH from MCH-R1 expressed in IMR-32 cells; format: cell-based
# [2] = target: Voltage-gated inwardly rectifying potassium channel KCNH2 (Homo sapiens, UniProt Q12809); assay: Displacement of 3H-dofetilide from hERG-expressing HEK membrane homogenates
# [3] = target: Melanin-concentrating hormone receptor (Homo sapiens, UniProt Q969V1+Q99705); assay: Inhibition of MCH-mediated calcium release in IMR-32 cells; format: functional, cell-based
# [4] = (§1) Half-life in plasma of DIO mice after 10 mg/kg peroral dose; format: ADME, organism-based; set-up: dose 10 mg/kg, route oral; conditions: mouse, plasma, po
# Method in brief: (§2)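 Single oral dose, 10 mg/kg in 1% Tween 80/water, to DIO mice; plasma and brain sampled over time. Cmax = average of the three mice with highest concentrations ± SEM. Mean concentration data fitted multi-exponentially; AUC0-t by linear trapezoidal rule, extrapolated to infinity with Ct/β added.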
# Mus musculus [5] = assay: Plasma Cmax in DIO mice after 10 mg/kg peroral dose; format: ADME, organism-based; set-up: dose 10 mg/kg, route oral; conditions: in vivo, po; method in brief: as §2
# Mus musculus [6] = assay: Brain AUC in DIO mice after 10 mg/kg peroral dose; format: ADME, organism-based; set-up: dose 10 mg/kg, route oral; conditions: in vivo, po; method in brief: as §2
# Mus musculus [7] = assay: Plasma AUC in DIO mice after 10 mg/kg peroral dose; format: ADME, organism-based; set-up: dose 10 mg/kg, route oral; conditions: in vivo, po; method in brief: as §2
# Mus musculus [8] = assay: as §1; format: ADME, organism-based; set-up: dose 10 mg/kg, route oral; conditions: in vivo, po; method in brief: as §2
# [9] = Brain Cmax in DIO mice after 10 mg/kg peroral dose; format: ADME, organism-based; set-up: dose 10 mg/kg, route oral; conditions: mouse, po; method in brief: as §2
# Voltage-gated inwardly rectifying potassium channel KCNH2, sequence (Q12809 whole entry): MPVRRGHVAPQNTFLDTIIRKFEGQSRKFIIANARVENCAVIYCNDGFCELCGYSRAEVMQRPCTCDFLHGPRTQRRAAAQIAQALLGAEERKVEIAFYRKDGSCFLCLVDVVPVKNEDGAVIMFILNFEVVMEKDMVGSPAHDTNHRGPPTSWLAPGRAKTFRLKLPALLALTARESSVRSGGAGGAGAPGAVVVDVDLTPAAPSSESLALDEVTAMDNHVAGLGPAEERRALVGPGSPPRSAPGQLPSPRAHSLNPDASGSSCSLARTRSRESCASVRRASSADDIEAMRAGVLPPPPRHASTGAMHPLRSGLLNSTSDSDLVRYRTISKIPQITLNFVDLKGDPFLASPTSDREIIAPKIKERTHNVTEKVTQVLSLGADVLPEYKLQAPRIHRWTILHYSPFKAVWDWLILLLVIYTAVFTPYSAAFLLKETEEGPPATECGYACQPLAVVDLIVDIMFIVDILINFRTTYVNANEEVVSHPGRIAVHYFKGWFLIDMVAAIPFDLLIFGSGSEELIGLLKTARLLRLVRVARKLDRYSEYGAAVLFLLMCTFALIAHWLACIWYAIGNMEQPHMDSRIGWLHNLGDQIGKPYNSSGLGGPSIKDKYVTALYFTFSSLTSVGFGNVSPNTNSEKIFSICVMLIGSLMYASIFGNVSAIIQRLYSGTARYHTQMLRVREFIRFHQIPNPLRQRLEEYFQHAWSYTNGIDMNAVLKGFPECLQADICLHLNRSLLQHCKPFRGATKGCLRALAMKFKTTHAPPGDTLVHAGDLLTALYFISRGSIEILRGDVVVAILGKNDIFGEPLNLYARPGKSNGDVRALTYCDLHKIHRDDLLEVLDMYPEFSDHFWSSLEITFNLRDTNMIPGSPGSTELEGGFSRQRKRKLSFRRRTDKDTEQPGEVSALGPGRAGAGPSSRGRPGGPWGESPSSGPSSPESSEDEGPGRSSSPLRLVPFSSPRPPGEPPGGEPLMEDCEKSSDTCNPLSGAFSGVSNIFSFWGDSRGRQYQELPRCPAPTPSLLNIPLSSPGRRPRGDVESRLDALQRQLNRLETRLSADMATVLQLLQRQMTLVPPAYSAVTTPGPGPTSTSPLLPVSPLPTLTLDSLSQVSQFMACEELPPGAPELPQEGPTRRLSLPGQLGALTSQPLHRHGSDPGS
# Melanin-concentrating hormone receptor 1, sequence (Q99705 whole entry): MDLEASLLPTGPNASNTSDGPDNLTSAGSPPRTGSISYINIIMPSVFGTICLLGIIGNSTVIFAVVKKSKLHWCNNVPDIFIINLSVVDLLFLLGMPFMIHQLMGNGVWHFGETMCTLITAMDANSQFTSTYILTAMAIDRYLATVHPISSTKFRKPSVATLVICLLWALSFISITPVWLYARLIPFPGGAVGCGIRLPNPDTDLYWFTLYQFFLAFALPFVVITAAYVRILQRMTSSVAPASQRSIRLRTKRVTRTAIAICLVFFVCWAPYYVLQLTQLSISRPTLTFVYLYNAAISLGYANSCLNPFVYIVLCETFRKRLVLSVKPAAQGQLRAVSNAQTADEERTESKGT
SMILES,IC50 [1] [nM],IC50 [2] [nM],IC50 [3] [nM],half-life [4] [h],Cmax (Mus musculus [5]) [ng/mL],AUC (Mus musculus [6]) [µg·h/g],AUC (Mus musculus [7]) [ng·h/mL],T1/2 (Mus musculus [8]) [h],Cmax [9] [ng/g]
O=C1COc2cc3c(cc2N1)C(N1CCC(NC(=O)c2cc(=O)c4ccc(F)cc4o2)CC1)CC3 (centres undefined),21,14600,95,,,,,,
CC(=O)Nc1ccc2c(c1)C(N1CCC(NC(=O)c3cc(=O)c4ccc(F)cc4o3)CC1)CC2 (stereo in doubt; 16),3,,56,,,,,,
O=C(NC1CCN(C2CCc3c2ccc2c3OCO2)CC1)c1cc(=O)c2ccc(F)cc2o1 (centres undefined),76,5860,2750,,,,,,
"CC(=O)Nc1ccc2c(c1)C(N1CCC(NC(=O)c3cc(=O)c4ccc(F)cc4o3)CC1)CC2 (single isomer, unassigned; (-))",4,,26,2.3,14600,0,41600,,
"CC(=O)Nc1ccc2c(c1)C(N1CCC(NC(=O)c3cc(=O)c4ccc(F)cc4o3)CC1)CC2 (single isomer, unassigned; (+))",2570,,> 10000,,1410,0.043,3760,1.3,17
O=C(NC1CCN(C2CCc3cc4oc(=O)[nH]c4cc32)CC1)c1cc(=O)c2ccc(F)cc2o1 (centres undefined),11,25000,173,,,,,,
